Results reported in ChEMBL document CHEMBL3108721, “4,4'-Unsymmetrically substituted 3,3'-biphenyl alpha helical proteomimetics as potential coactivator binding inhibitors” (Bioorg Med Chem, 2014).

Key:
[1] = molecular target: T1, Estrogen receptor (Homo sapiens) (UniProt P03372); experiment: Inhibition of ER-alpha (unknown origin) transcriptional activity expressed in ER-negative human SKBR3 cells coexpressing ERE assessed as change in reporter gene activity after 40 hrs in presence of estradiol relative to control; type: cell-based; parameters: concentration or dose not given beside the values; conditions: SK-BR-3
T1 sequence (whole entry): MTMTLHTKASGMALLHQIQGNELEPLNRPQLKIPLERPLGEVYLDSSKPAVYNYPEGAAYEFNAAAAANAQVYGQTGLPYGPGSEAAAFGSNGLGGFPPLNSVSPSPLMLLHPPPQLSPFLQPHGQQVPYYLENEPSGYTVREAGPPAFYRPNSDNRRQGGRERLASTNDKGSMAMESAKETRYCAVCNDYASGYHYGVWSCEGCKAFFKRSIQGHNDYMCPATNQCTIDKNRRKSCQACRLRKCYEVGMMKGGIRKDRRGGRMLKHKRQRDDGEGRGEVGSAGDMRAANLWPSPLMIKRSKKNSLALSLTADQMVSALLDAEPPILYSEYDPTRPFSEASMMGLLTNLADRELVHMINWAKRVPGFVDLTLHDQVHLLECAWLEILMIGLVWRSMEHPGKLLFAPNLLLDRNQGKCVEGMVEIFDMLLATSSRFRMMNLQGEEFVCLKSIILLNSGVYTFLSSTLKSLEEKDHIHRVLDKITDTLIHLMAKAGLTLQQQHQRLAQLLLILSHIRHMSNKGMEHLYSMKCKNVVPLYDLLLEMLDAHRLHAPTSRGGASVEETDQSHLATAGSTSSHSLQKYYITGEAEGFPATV
In short: (§1)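 ER-negative SKBR3 cells cotransfected with 3xERE-TATA-luciferase, RST7-ERα and pCMV-β-gal for normalization. […] Scored as >50% decrease or increase at <20, 20–50 or >50 μM, or <20% change. 4-hydroxytamoxifen as antagonist control. Cell death above 50 μM flagged.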

[2] = test system: HepG2; experiment: Cytotoxicity against human HepG2 cells expressing ER-alpha coexpressing GRIP1 assessed as cell death at >50 uM in presence of estradiol; type: cell-based
In short: (§2)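 HepG2 cells transfected with VP16-ERα, Gal4-DBD-fused GRIP1 LxxLL2 peptide and 5xGal4Luc3 reporter. […] Scored as >50% decrease or increase at <20, 20–50 or >50 μM, or <20% change. 4-hydroxytamoxifen as antagonist control. Cell death and precipitation flagged.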

[3] = test system: HepG2; experiment: Cytotoxicity against human HepG2 cells expressing ER-alpha coexpressing GRIP1 assessed as cell death at >50 uM; type: cell-based; in short: as §2
[4] = molecular target: T1, Estrogen receptor (Homo sapiens); experiment: Inhibition of ER-alpha (unknown origin) transcriptional activity expressed in ER-negative human SKBR3 cells coexpressing ERE assessed as change in reporter gene activity after 40 hrs relative to control; type: cell-based; parameters: concentration or dose not given beside the values; conditions: SK-BR-3; in short: as §1
[5] = molecular target: T1, Estrogen receptor (Homo sapiens); experiment: Competitive inhibition of ER-alpha (unknown origin)-GRIP1 interaction expressed in human HepG2 cells assessed as change in reporter gene activity after 40 hrs relative to control; type: cell-based; parameters: concentration or dose not given beside the values; in short: as §2
[6] = molecular target: T1, Estrogen receptor (Homo sapiens); experiment: Competitive inhibition of ER-alpha (unknown origin)-GRIP1 interaction expressed in human HepG2 cells assessed as change in reporter gene activity after 40 hrs in presence of estradiol relative to control; type: cell-based; parameters: concentration or dose not given beside the values; in short: as §2
[7] = molecular target: T1, Estrogen receptor (Homo sapiens); experiment: Inhibition of ER-alpha (unknown origin) transcriptional activity expressed in ER-negative human SKBR3 cells coexpressing ERE assessed as increase in reporter gene activity at >50 uM after 40 hrs relative to control; type: cell-based; parameters: scale not given: the % may be the effect or the level left; conditions: SK-BR-3; in short: as §1
[8] = molecular target: T1, Estrogen receptor (Homo sapiens); experiment: Competitive inhibition of ER-alpha (unknown origin)-GRIP1 interaction expressed in human HepG2 cells assessed as increase in reporter gene activity at >50 uM after 40 hrs relative to control; type: cell-based; parameters: scale not given: the % may be the effect or the level left; in short: as §2
[9] = Cytotoxicity against ER-negative human SKBR3 cells expressing ER-alpha coexpressing ERE assessed as cell death at >50 uM; type: cell-based; conditions: sk-br-3; in short: as §1
[10] = molecular target: T1, Estrogen receptor (Homo sapiens); experiment: Competitive inhibition of ER-alpha (unknown origin)-GRIP1 interaction expressed in human HepG2 cells assessed as decrease in reporter gene activity at >50 uM after 40 hrs in presence of estradiol relative to control; type: cell-based; parameters: scale not given: the % may be the effect or the level left; in short: as §2
[11] = Cytotoxicity against ER-negative human SKBR3 cells expressing ER-alpha coexpressing ERE assessed as cell death at >50 uM in presence of estradiol; type: cell-based; conditions: sk-br-3; in short: as §1
[12] = molecular target: T1, Estrogen receptor (Homo sapiens); experiment: Inhibition of ER-alpha (unknown origin) transcriptional activity expressed in ER-negative human SKBR3 cells coexpressing ERE assessed as increase in reporter gene activity at 20 to 50 uM after 40 hrs relative to control; type: cell-based; parameters: scale not given: the % may be the effect or the level left; conditions: SK-BR-3; in short: as §1
[13] = molecular target: T1, Estrogen receptor (Homo sapiens); experiment: Inhibition of ER-alpha (unknown origin) transcriptional activity expressed in ER-negative human SKBR3 cells coexpressing ERE assessed as decrease in reporter gene activity at <20 uM after 40 hrs relative to control; type: cell-based; parameters: scale not given: the % may be the effect or the level left; conditions: SK-BR-3; in short: as §1
[14] = molecular target: T1, Estrogen receptor (Homo sapiens); experiment: Competitive inhibition of ER-alpha (unknown origin)-GRIP1 interaction expressed in human HepG2 cells assessed as decrease in reporter gene activity at <20 uM after 40 hrs relative to control; type: cell-based; parameters: scale not given: the % may be the effect or the level left; in short: as §2
[15] = molecular target: T2, Estrogen receptor (Homo sapiens, UniProt P03372); experiment: Competitive inhibition of ER-alpha (unknown origin) ligand binding pocket expressed in ER-negative human SKBR3 cells coexpressing ERE using estradiol as substrate; type: cell-based, SK-BR-3
T2 sequence (P03372 whole entry): T1 sequence (whole entry)
In short: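 SKBR3 (ER-negative breast cancer) cells were transfected with RST7–ERα, a 3xERE-TATA-luciferase reporter and a pCMV-β-gal normalization control. […] Cells were incubated 40 h, then luciferase reporter activity was read.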

[16] = molecular target: T1, Estrogen receptor (Homo sapiens); experiment: Competitive inhibition of ER-alpha (unknown origin)-GRIP1 interaction expressed in human HepG2 cells assessed as decrease in reporter gene activity at <20 uM after 40 hrs in presence of estradiol relative to control; type: cell-based; parameters: scale not given: the % may be the effect or the level left; in short: as §2
[17] = molecular target: T1, Estrogen receptor (Homo sapiens); experiment: Inhibition of ER-alpha (unknown origin) transcriptional activity expressed in ER-negative human SKBR3 cells coexpressing ERE assessed as decrease in reporter gene activity at <20 uM after 40 hrs in presence of estradiol relative to control; type: cell-based; parameters: scale not given: the % may be the effect or the level left; conditions: SK-BR-3; in short: as §1
[18] = molecular target: T1, Estrogen receptor (Homo sapiens); experiment: Competitive inhibition of ER-alpha (unknown origin)-GRIP1 interaction expressed in human HepG2 cells assessed as increase in reporter gene activity at <20 uM after 40 hrs relative to control; type: cell-based; parameters: scale not given: the % may be the effect or the level left; in short: as §2
[19] = molecular target: T1, Estrogen receptor (Homo sapiens); experiment: Competitive inhibition of ER-alpha (unknown origin)-GRIP1 interaction expressed in human HepG2 cells assessed as increase in reporter gene activity at <20 uM after 40 hrs in presence of estradiol relative to control; type: cell-based; parameters: scale not given: the % may be the effect or the level left; in short: as §2
[20] = molecular target: T1, Estrogen receptor (Homo sapiens); experiment: Inhibition of ER-alpha (unknown origin) transcriptional activity expressed in ER-negative human SKBR3 cells coexpressing ERE assessed as increase in reporter gene activity at <20 uM after 40 hrs relative to control; type: cell-based; parameters: scale not given: the % may be the effect or the level left; conditions: SK-BR-3; in short: as §1
[21] = molecular target: T1, Estrogen receptor (Homo sapiens); experiment: Competitive inhibition of ER-alpha (unknown origin)-GRIP1 interaction expressed in human HepG2 cells assessed as decrease in reporter gene activity at 20 to 50 uM after 40 hrs relative to control; type: cell-based; parameters: scale not given: the % may be the effect or the level left; in short: as §2
[22] = molecular target: T1, Estrogen receptor (Homo sapiens); experiment: Competitive inhibition of ER-alpha (unknown origin)-GRIP1 interaction expressed in human HepG2 cells assessed as decrease in reporter gene activity at 20 to 50 uM after 40 hrs in presence of estradiol relative to control; type: cell-based; parameters: scale not given: the % may be the effect or the level left; in short: as §2

| Compound | Activity [1] | Activity [5] | Activity [6] | Activity [7] | Activity [2] | Activity [3] | further results |
| --- | --- | --- | --- | --- | --- | --- | --- |
| CCOC(=O)COc1ccc(-c2ccc(O)c(CC3CCCCC3)c2)cc1CC1CCCCC1 | < 20% | < 20% | < 20% | – | Toxic | Toxic | Activity [4]: < 20% |
| CCOC(=O)COc1ccc(-c2ccc(O)cc2)cc1Cc1ccc(-c2ccccc2)cc1 | < 20% | – | < 20% | > 50% | Toxic | Toxic | Activity [8]: > 50% |
| CCOC(=O)COc1ccc(-c2ccc(OCCN(C)C)c(CC3CCCCC3)c2)cc1CC1CCCCC1 | < 20% | < 20% | – | > 50% | – | – | Activity [9]: Toxic; Activity [10]: > 50%; Activity [11]: Toxic |
| CCOC(=O)COc1ccc(-c2ccc(O)c(Cc3ccc4ccccc4c3)c2)cc1 | < 20% | – | < 20% | – | Toxic | Toxic | Activity [12]: > 50%; Activity [8]: > 50% |
| CCOC(=O)COc1ccc(-c2ccc(OCCN(C)C)c(Cc3ccc(-c4ccccc4)cc3)c2)cc1 | – | – | – | – | Toxic | Toxic | Activity [13]: > 50%; Activity [14]: > 50%; IC50 [15]: 3.1 µM; Activity [16]: > 50%; Activity [17]: > 50% |
| CCOC(=O)COc1ccc(-c2ccc(OCCN(C)C)c(Cc3ccc(-c4ccccc4)cc3)c2)cc1Cc1ccc(-c2ccccc2)cc1 | < 20% | < 20% | < 20% | – | – | – | Activity [12]: > 50% |
| CCOC(=O)COc1ccc(-c2ccc(OCCN(C)C)c(Cc3ccc4ccccc4c3)c2)cc1 | < 20% | – | – | – | – | – | Activity [18]: > 50%; Activity [19]: > 50%; Activity [20]: > 50% |
| CCOC(=O)COc1ccc(-c2ccc(O)cc2)cc1Cc1ccc2ccccc2c1 | < 20% | < 20% | – | – | – | – | Activity [4]: < 20%; Activity [10]: > 50% |
| CCOC(=O)COc1ccc(-c2ccc(OCCN(C)C)cc2)cc1Cc1ccc2ccccc2c1 | – | – | – | – | Toxic | Toxic | Activity [13]: > 50%; Activity [14]: > 50%; IC50 [15]: 3.2 µM; Activity [16]: > 50%; Activity [17]: > 50% |
| CCOC(=O)COc1ccc(-c2ccc(O)c(Cc3ccc(-c4ccccc4)cc3)c2)cc1 | < 20% | – | – | – | – | – | Activity [21]: > 50%; Activity [4]: < 20%; Activity [22]: > 50% |
| CCOC(=O)COc1ccc(-c2ccc(OCCN(C)C)c(Cc3ccc4ccccc4c3)c2)cc1Cc1ccc2ccccc2c1 | < 20% | – | < 20% | > 50% | Toxic | Toxic | Activity [9]: Toxic; Activity [8]: > 50%; Activity [11]: Toxic |
| CCOC(=O)COc1ccc(-c2ccc(O)c(Cc3ccc4ccccc4c3)c2)cc1Cc1ccc2ccccc2c1 | < 20% | < 20% | < 20% | > 50% | – | – | – |
| CCOC(=O)COc1ccc(-c2ccc(O)c(Cc3ccc(-c4ccccc4)cc3)c2)cc1Cc1ccc(-c2ccccc2)cc1 | < 20% | < 20% | < 20% | – | – | – | Activity [20]: > 50% |
| CCOC(=O)COc1ccc(-c2ccc(O)c(CC3CCCCC3)c2)cc1 | < 20% | < 20% | – | – | – | – | Activity [9]: Toxic; Activity [10]: > 50%; Activity [20]: > 50%; Activity [11]: Toxic |

Second part, led by results:

| Activity [1] | Activity [5] | Activity [6] | Activity [7] | Compound | Activity [2] | Activity [3] | further results |
| --- | --- | --- | --- | --- | --- | --- | --- |
| < 20% | – | < 20% | > 50% | CCCCCCCc1cc(-c2ccc(OCC(=O)OCC)cc2)ccc1O | Toxic | Toxic | Activity [8]: > 50% |
| < 20% | < 20% | < 20% | – | CCCCCCCc1cc(-c2ccc(OCC(=O)OCC)c(CCCCCCC)c2)ccc1O | – | – | Activity [4]: < 20% |
| < 20% | < 20% | < 20% | – | CCCCCCCc1cc(-c2ccc(O)cc2)ccc1OCC(=O)OCC | – | – | Activity [4]: < 20% |
| < 20% | < 20% | < 20% | – | CCOC(=O)COc1ccc(-c2ccc(O)cc2)cc1CC1CCCCC1 | – | – | Activity [20]: > 50% |
| < 20% | – | < 20% | > 50% | CCCCCCCc1cc(-c2ccc(OCC(=O)OCC)cc2)ccc1OCCN(C)C | – | – | Activity [8]: > 50% |
| < 20% | – | < 20% | > 50% | CCCCCCCc1cc(-c2ccc(OCC(=O)OCC)c(CCCCCCC)c2)ccc1OCCN(C)C | – | – | Activity [8]: > 50% |
| < 20% | < 20% | – | – | CCCCCCCc1cc(-c2ccc(OCCN(C)C)cc2)ccc1OCC(=O)OCC | – | – | Activity [4]: < 20%; Activity [10]: > 50% |
